In series [1] the test system is Mus musculus. Kind of series: Toxicity in mouse S180 cells xenografted Kunming mouse assessed as body weight at 60 mg/kg/day, QD administered via oral gavage for 10 consecutive days measured on day 11 (reference value: 23.84 +/- 2.11g). The series is classed as organism-based, CCRF S-180. The settings on record: in vivo. The essentials:
(§1)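 Kunming mice (20 ± 2 g) inoculated subcutaneously in right front armpit with seven-day-old ascites (0.2 ml, 2 × 10^6 cells). 24 h later randomized, 10 per group; oral gavage 60 mg/kg/day or normal saline (10 mL/kg) once daily for ten days. Sacrificed day 11; tumors and mice weighed. Inhibition rate = (Wcontrol − Wtreated)/Wcontrol × 100%.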

Series [2] can be described thus: Cytotoxicity against human MGC803 cells after 48 hrs by MTT assay. The series is classed as functional, cell-based, MGC-803. The method in brief:
(§2)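 Tumor cells in log phase in RPMI 1640 + 10% FBS, seeded at 3×10^4 cells mL-1 and incubated 24 h (37 °C, 5% CO2). Test samples added at pre-set concentrations (6 wells each), doxorubicin as reference; 48 h exposure. MTT (2.5 mg·mL-1 in PBS) added for 4 h, formazan dissolved in DMSO, A570 read.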

A short description of series [3]: Antitumor activity against mouse EAC cells xenografted in Kunming mouse assessed as prolongation of survival time at 60 mg/kg/day, QD administered via oral gavage for 10 consecutive days days relative to untreated control. The series is classed as functional. Conditions: Ehrlich. The essentials: (§3)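 EAC cells were grown in RPMI-1640 with 10% heat-inactivated FBS and were kept as ascites by passaging 0.2 mL (2 × 10^6 cells) between mice. Kunming mice weighing 20 ± 2 g were used. Survival was followed by mortality. Mean survival time is the sum of each mouse's survival days divided by the number of mice. %ILS is the […].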

A short description of series [4]: Cytotoxicity against human PC3 cells after 48 hrs by MTT assay. The series is classed as functional, cell-based, PC-3. The essentials: as §2
A short description of series [5]: Cytotoxicity against human L02 cells after 48 hrs by MTT assay. The series is classed as cell-based. The settings on record: L02, 48 h. The method in brief:
(§4)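 Human normal gastric mucosa GES-1 and liver L-02 cells; MTT assay; IC50 expressed in mM as mean of triplicate experiments.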
(In general: Formazan colour is commonly taken as a measure of viable cells.)

Series [6] in a line: Cytotoxicity against human GES-1 cells after 48 hrs by MTT assay. The series is classed as cell-based. Conditions: GES1, 48 h. The essentials: as §4
A short description of series [7]: Antitumor activity against mouse EAC cells xenografted in Kunming mouse assessed as survival time at 60 mg/kg/day, QD administered via oral gavage for 10 consecutive days days (reference value: 16.6 +/- 2.02days). The series is classed as functional, Ehrlich. The essentials: as §3
Series [8] has as its system CCRF S-180. Kind of series: Antitumor activity against mouse S180 cells xenografted in Kunming mouse assessed as inhibition of tumor growth at 60 mg/kg/day, QD administered via oral gavage for 10 consecutive days. The series is classed as functional. Conditions: CCRF S-180, po, read-out: TGI. The essentials: as §1
For series [9], the system named is Mus musculus. The series is described as follows: Toxicity in Kunming mouse xenografted with mouse EAC cells assessed as body weight at 60 mg/kg/day, QD administered via oral gavage for 10 consecutive days measured on day 11 (reference value: 19.52 +/- 1.17g). The settings on record: in vivo. The series is classed as organism-based, Ehrlich.
Series [10] concerns HepG2. Kind of series: Antitumor activity against human HepG2 cells xenografted in Kunming mouse assessed as inhibition of tumor growth at 60 mg/kg/day, QD administered via oral gavage for 10 consecutive days. The series is classed as functional. The settings on record: read-out: TGI. The essentials:
as §1

Series [11] has as its system CCRF S-180. Kind of series: Antitumor activity against mouse S180 cells xenografted in Kunming mouse assessed as tumor weight at 60 mg/kg/day, QD administered via oral gavage for 10 consecutive days (reference value: 1.98 +/- 0.22g). The series is classed as functional. The method in brief: as §1
The subject of series [12] is HepG2. Kind of series: Antitumor activity against human HepG2 cells xenografted in Kunming mouse assessed as tumor weight at 60 mg/kg/day, QD administered via oral gavage for 10 consecutive days (reference value: 1.93 +/- 0.20g). For orientation: Xenograft models place foreign cells or tissue in a host animal.
Series [13] has as its system HepG2. Kind of series: Cytotoxicity against human HepG2 cells after 48 hrs by MTT assay. The series is classed as functional, cell-based. The essentials:
as §2

The subject of series [14] is Mus musculus. The series is described as follows: Toxicity in human HepG2 cells xenografted Kunming mouse assessed as body weight at 60 mg/kg/day, QD administered via oral gavage for 10 consecutive days measured on day 11 (reference value: 25 +/- 1.65g). The series is classed as organism-based. Conditions: in vivo. The essentials: as §1
For series [15], the system named is Rattus norvegicus. The series is described as follows: Antitumor activity against DEN induced Sprague-Dawley rat hepatic tumor assessed as improvement of pathological changes at 50 mg/kg, po qd for 10 consecutive weeks by HE-staining based microscopic analysis. The series is classed as functional, organism-based. The method in brief:
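Male SD rats (120~160 g) gavaged with DEN 8 mg/kg once daily, 6 days/week; DEN continued to week 16. From week 10, compound given orally at 50 mg·kg-1 once daily for 10 consecutive weeks; n = 12 per group. Similar parts of left liver lobe fixed in 4% polyformaldehyde, paraffin-embedded, sectioned, HE stained; histopathology viewed at ×200.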

In series [16] the test system is Bcap37. The series is described as follows: Cytotoxicity against human Bcap37 cells after 48 hrs by MTT assay. The series is classed as functional, cell-based. The method in brief: as §2
The target in series [17] is T1, Telomerase reverse transcriptase (Homo sapiens, UniProt O14746). Kind of series: Inhibition of telomerase in human MGC-803 cells after 24 hrs by TRAP-PCR-ELISA assay. The series is classed as cell-based. The method in brief:
(§5)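 Cells lysed in RIPA on ice for 30 min; extract incubated with TRAP mix at 25 °C for 30 min, then 35 PCR cycles. Products hybridized to DIG probe, captured on streptavidin, detected with peroxidase anti-DIG at 490 nm; mean±SD.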
On the technique in general: In an ELISA, binding on a coated surface is turned into a signal by an enzyme label.

Series [18] has as its target T1, Telomerase reverse transcriptase. The series is described as follows: Inhibition of telomerase in human MGC-803 cells upto 60 uM after 24 hrs by TRAP-PCR-ELISA assay. The series is classed as cell-based. The essentials:
as §5

[19] abbreviates: Homo sapiens, MGC-803, 48 h, read-out: IC50.
[20] abbreviates: Homo sapiens, PC-3, 48 h, read-out: IC50.
The mark [21] stands for this setting: Homo sapiens, HepG2, 48 h, read-out: IC50.
Where [22] appears, read: Homo sapiens, Bcap37, 48 h, read-out: IC50.

Activity calls are given as the source filed them. No cut-off for these calls is given here.

T1 sequence (O14746 whole entry): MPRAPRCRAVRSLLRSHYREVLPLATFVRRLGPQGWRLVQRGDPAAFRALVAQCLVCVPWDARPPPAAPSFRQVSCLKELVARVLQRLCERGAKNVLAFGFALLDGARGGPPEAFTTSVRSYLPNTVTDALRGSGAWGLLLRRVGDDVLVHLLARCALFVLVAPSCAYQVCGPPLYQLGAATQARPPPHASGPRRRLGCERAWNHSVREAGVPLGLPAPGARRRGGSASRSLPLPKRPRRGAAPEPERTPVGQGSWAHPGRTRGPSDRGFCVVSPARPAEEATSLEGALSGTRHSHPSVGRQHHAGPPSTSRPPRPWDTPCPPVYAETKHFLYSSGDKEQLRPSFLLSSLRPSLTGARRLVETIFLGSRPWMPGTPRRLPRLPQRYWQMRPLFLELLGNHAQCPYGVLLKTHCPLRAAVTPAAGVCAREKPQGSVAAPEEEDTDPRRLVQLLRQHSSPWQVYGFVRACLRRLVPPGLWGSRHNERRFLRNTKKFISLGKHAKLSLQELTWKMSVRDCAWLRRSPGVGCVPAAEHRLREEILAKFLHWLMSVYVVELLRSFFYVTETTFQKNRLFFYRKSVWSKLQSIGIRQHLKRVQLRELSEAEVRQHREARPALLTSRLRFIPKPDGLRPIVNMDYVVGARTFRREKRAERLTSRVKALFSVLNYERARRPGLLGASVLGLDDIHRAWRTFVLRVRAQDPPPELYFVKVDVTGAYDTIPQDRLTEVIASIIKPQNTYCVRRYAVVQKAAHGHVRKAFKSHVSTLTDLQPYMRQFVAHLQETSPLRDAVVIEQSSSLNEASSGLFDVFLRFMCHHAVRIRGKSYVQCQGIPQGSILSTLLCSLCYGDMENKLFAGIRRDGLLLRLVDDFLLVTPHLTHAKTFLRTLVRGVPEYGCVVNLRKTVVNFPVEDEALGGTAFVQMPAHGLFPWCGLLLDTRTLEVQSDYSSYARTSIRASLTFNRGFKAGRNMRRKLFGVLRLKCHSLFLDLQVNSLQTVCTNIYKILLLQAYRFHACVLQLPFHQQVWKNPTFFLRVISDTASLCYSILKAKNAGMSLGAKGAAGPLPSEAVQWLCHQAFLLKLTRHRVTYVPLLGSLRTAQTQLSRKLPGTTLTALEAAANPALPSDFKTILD

In the case of `CCCCN(CCCC)CC(=O)N1N=C(c2cc3ccccc3oc2=O)CC1c1ccccc1` (stereo not drawn), the Activity came to 24.64 g in [1]; 19.6 g in series [9]; 1.01 g in [11]; 1.04 g in [12]; 27.11 g in [14]. The half-inhibitory concentration (IC50) (in general, the midpoint of a concentration-inhibition curve) in [2] (setting [19]) is 2.96 µM; in [4] (setting [20]), 4.87 µM; in series [5], 1620 µM; in [6], 1640 µM; in series [13] (setting [21]), 2.45 µM; in series [16] (setting [22]), 3.37 µM. This compound returned an IC50 in series [17] of 0.98 µM. The survival at 60 mg/kg/day in [3] amounted to 43.9%. Further, the Survival in [7] turned out to be 23.89 days. Moreover, the inhibition in vivo at 60 mg/kg/day was determined as 48.9% in [8] and 46.1% in series [10]. Also, in series [15], the outcome was Active.
As to `CC1=NN(S(=O)(=O)c2ccc(C)cc2)C(c2cc(Br)cc(Br)c2O)C1` (stereo not drawn), the IC50 entry in series [2] (mgc-803) was “Not Active”; in [4] (setting [20]), 51.2 µM; in [13] (hepg2), “Not Active”; in series [16] (bcap37) it was “Not Active”. In addition, in [18], the inhibition entry is “inactive”.
`O=C(CN1CCC(O)CC1)N1N=C(c2cc3ccccc3oc2=O)CC1c1ccccc1` (stereo not drawn): the IC50 result in [2] (mgc-803), in series [4] (pc-3), in [13] (hepg2) and in series [16] (bcap37) was “Not Active” in each case. Besides, the inhibition result in series [18] is “inactive”.
Consider `CC1=NN(C(=O)CN2CCCCC2)C(c2ccccc2O)C1` (stereo not drawn), for which the Activity in [1] came to 24.89 g; in series [9], 19.3 g; in [11] it was 1.1 g; in series [12], 1.17 g; in series [14], 26 g. Further, the IC50 was found to be 4.31 µM in series [2] (setting [19]); 5.89 µM in series [4] (setting [20]); 1800 µM in series [5]; 1290 µM in series [6]; 3.02 µM in series [13] (setting [21]); 33.1 µM in series [16] (setting [22]). This compound showed an IC50 in series [17] of 4.63 µM. In series [3], the survival at 60 mg/kg/day was 41%. In addition, the Survival in [7] was 23.41 days. The inhibition in vivo at 60 mg/kg/day in [8] worked out at 44.4%; in series [10], 39.4%.
For the compound `CCN(CC)CC(=O)N1N=C(C)CC1c1ccccc1OC(C)=O` (stereo not drawn), the IC50 is 29.5 µM in [2] (setting [19]), 51.2 µM in series [4] (setting [20]), 33.2 µM in series [13] (setting [21]) and 44.2 µM in series [16] (setting [22]). Further, the inhibition entry in [18] was “inactive”.
